# Measurements taken from BindingDB's records for doi:10.1016/j.bmc.2011.09.065 (2011).
# Biological target: Amyloid-beta precursor protein (Homo sapiens, UniProt P05067)
# Test: Binding affinity to human amyloid beta (1 to 42) fibril by fluorescence intensity assay
# Procedure, shortened: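 Fibrils grown from human insulin (3 mg/mL, Tris-HCl 50 mM pH 3), E. coli-expressed human α-syn (3 mg/mL, pH 7.4) or Aβ(1–42) (0.5 mg/ml, 1% NH4OH). Fibril level taken as supernatant protein depletion. Plate-reader intensity read at each ligand's maximal excitation/emission wavelengths, dye blanks subtracted. Kd from single-site saturation fit.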
# Chain of Amyloid-beta precursor protein (P05067 whole entry): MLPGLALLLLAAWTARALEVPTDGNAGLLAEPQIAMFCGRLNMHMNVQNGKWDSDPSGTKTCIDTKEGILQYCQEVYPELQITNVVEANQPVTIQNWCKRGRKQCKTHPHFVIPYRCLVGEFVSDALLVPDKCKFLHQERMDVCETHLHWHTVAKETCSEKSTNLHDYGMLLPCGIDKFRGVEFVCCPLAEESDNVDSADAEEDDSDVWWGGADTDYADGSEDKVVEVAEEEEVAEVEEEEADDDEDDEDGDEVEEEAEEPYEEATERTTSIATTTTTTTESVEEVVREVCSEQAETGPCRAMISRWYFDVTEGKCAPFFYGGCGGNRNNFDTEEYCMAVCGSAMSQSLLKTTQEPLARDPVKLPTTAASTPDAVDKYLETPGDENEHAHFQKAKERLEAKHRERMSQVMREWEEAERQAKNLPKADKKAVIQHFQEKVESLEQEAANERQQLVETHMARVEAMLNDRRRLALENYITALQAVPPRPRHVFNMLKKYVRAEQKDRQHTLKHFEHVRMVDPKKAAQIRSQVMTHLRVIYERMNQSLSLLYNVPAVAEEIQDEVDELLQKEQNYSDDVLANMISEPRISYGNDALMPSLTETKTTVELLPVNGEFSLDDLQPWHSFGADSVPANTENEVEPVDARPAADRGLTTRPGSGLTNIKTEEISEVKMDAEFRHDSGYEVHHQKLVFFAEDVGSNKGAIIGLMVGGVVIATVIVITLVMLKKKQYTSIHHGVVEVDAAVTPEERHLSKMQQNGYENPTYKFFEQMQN
row,SMILES,Kd [µM]
1,CN(CCF)c1ccc(/C=C/c2nc3ccccc3[nH]2)cc1,0.278
2,CN(CCF)c1ccc(/C=C\c2nc3ccccc3s2)cc1,0.042
3,CN(CCF)c1ccc(/C=C\c2nc3ccccc3n2C)cc1,0.286

# Further compounds by falling Kd, results first:
row,Kd [µM],SMILES
1,0.222,CN(CCF)c1ccc(/C=C/c2nc3ccccc3o2)cc1
2,0.192,CN(CCF)c1ccc(/C=C/c2nc3ccccc3n2C)cc1
3,0.167,CN(CCF)c1ccc(/C=C\c2nc3ccccc3o2)cc1
4,0.091,CN(CCF)c1ccc(/C=C/c2nc3ccccc3s2)cc1
